MBD2 DNA inh – inhibitors of human MBD2 binding to methylated oligonucleotide. Q9UBB5. TR-FRET. inhibition, % at 4.4 µM. 370,000 compounds, 0.31% hits. AID 686964; in the data active = inhibition above about 13%
LEDGF integ inh – blocks HIV-1 LEDGF/p75-dependent DNA integration | AID 743269 | inhibition, % at 3.7 µM | 370,000 compounds, 0.64% hits | TR-FRET IN-LEDGF/p75 DNA integration, Eu/Cy5;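 active = inhibition above the screen-wide mean plus 3 SD, cut at about 13% in these data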;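 note: signal is the Cy5 over europium emission ratio at 671 and 618 nm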
TDP2 absorb – blocks human TDP2 phosphodiesterase activity; O95551; recombinant TDP2, T5PNP hydrolysis, p-nitrophenol absorbance 415 nm; inhibition, % at 12.8 µM; 370,000 compounds, 0.34% hits; AID 720702;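 active = inhibition above the mean of all tested compounds plus 3 SD, set per campaign, cut at about 25% in these data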
Target sequence (O95551 whole entry, looked up): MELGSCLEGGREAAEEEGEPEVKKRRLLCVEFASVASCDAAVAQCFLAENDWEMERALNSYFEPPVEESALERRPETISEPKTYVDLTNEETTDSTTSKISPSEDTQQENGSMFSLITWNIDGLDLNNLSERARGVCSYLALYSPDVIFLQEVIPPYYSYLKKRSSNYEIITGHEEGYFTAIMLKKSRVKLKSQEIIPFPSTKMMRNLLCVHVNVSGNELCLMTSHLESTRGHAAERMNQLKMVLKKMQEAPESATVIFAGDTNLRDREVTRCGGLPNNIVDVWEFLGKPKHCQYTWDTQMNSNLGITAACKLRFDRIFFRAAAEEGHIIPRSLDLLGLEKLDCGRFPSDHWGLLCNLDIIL
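Assay system: Recombinant human TDP2 | Quantity: 120 nM TDP2 per well | Incubation: 2 h at 37 °C | Signal: Epi absorbance | Evaluation: Percent inhibition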
UHRF1 MBD2 ctr – UHRF1 methyl-DNA binding inhibition. Q96T88. UHRF1 binding to methylated oligo, TR-FRET. inhibition, % at 4.4 µM. 370,000 compounds, 0.75% hits. AID 687016; in the data active = inhibition above about 21%;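 note: UHRF1 SRA domain binding a hemimethylated CpG hairpin DNA probe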
Large screens that a line does not name were inactive. Rows were chosen to be rich in hits. Some 1.6% of all compounds tested hit in one or more screens of this group.

O=C(Cc1ccccc1F)N1CCC(n2nnc3ncccc32)CC1	none
NCC12CC3CC(C1)CC(c1ccc(Cl)cc1)(C3)C2	UHRF1 MBD2 ctr 21
COc1ccccc1NC(=O)N1CCN(c2ccc3nncn3n2)CC1	UHRF1 MBD2 ctr 24
CCOC(=O)c1ccc(NC(=O)C(=O)NCc2ccco2)cc1	UHRF1 MBD2 ctr 24
COC(=O)c1cccc(NC(=O)c2cc3ccccc3o2)c1	none
COC(=O)c1cc2c(c3c4cc(C)ccc4n(S(=O)(=O)c4cccc(C)c4)c13)C(=O)N(Cc1ccccc1OC)C2	none
Cc1ccc(S(=O)(=O)/C(C#N)=C/c2c(N3CCC(C(N)=O)CC3)nc3c(C)cccn3c2=O)cc1	UHRF1 MBD2 ctr 22
O=C(c1cccc(-n2cccc2)c1)N1CCN(S(=O)(=O)c2ccccc2)CC1	MBD2 DNA inh 28, UHRF1 MBD2 ctr 56
CC(C)c1[nH]nc2c1C(c1ccccc1)N(c1ccccc1)C2=O (stereo not drawn)	none
COc1ccc(NC2=C(C(C)=O)C(c3ccccc3)C(C(C)=O)C(C)(O)C2)cc1 (stereo not drawn)	UHRF1 MBD2 ctr 61
CCOC(=O)c1cccc(N2C(=O)Nc3ccccc3N2O)c1	UHRF1 MBD2 ctr 23
COc1cccc(NC(=S)N(CCCN2CCC(C)CC2)Cc2cccs2)c1	none
COCCCNC(=O)/C(C#N)=C/c1c(N2CCN(C)CC2)nc2c(C)cccn2c1=O	UHRF1 MBD2 ctr 52
CCOC(=O)Cn1cc(CN2C(C(=O)OC)CN(Cc3ccc(OC)cc3)CCS2(=O)=O)nn1 (stereo not drawn)	UHRF1 MBD2 ctr 80
COc1cccc(CN(C)C(=O)c2cccnc2SC)c1OC	UHRF1 MBD2 ctr 26
O=S(=O)(c1ccc(F)cc1)N1CCCc2nc(-c3ccc(F)cc3)ccc21	none
Nc1[nH]c(C(=O)c2ccccc2)c(-c2ccccn2)c1C(=O)c1c[nH]c2ccc(F)cc12	none
O=C(NCc1ccc2c(c1)OCO2)c1ccc(CN2CCc3ccccc3C2)cc1	none
CCOC(=O)c1oc2ccccc2c1NC(=O)C(C)(C)C	UHRF1 MBD2 ctr 52
Cc1ccc(-n2c(SC/C=C/c3ccccc3)nnc2-c2cccs2)cc1	none
O=C(Nc1cccc([N+](=O)[O-])c1)Nc1cccc([N+](=O)[O-])c1	none
O=C(C1CC1)N1CCc2sccc2C1c1ccc(Cl)cc1 (stereo not drawn)	UHRF1 MBD2 ctr 51
CCCCOCCCNC(=O)C[C@H]1C[C@@]2(C(=O)OC)C(=C[C@H](C3CCCC3)O[C@@H]2C)N(CCc2ccc(OC)c(OC)c2)C1=O	none
CCOc1ccccc1NC(=O)CN(c1ccc(OC)cc1)S(=O)(=O)c1c(C)noc1C	none
Cc1cccn2c(=O)c3cc(C(=O)NC4CCCC4)n(C)c3nc12	none
CCOc1ccc(Br)cc1S(=O)(=O)Nc1cccc(S(=O)(=O)N(C)c2ccccc2)c1	UHRF1 MBD2 ctr 23
Fc1cccc(F)c1Cn1ccc2ccc(-c3ccc4ccn(Cc5c(F)cccc5F)c4c3)cc21	none
O=C(O)c1ccc(NC(=O)c2ccc(COc3ccccc3)o2)cc1	UHRF1 MBD2 ctr 26
COc1cc(C(=O)OCC(=O)c2cc(C)n(CC3CCCO3)c2C)cc(OC)c1C (stereo not drawn)	UHRF1 MBD2 ctr 21
Cc1oc2c(c(C)cc3oc(=O)c(CC(=O)NCCCO)c(C)c32)c1C	none
CCOc1ccccc1NC(=O)CN(c1cc(C)cc(C)c1)S(=O)(=O)c1c(C)noc1C	UHRF1 MBD2 ctr 27
COc1cc(NC(=O)C2CCCCC2)c(OC)cc1NC(=O)c1ccccc1	none
O=C(N/N=C/c1cn(Cc2cccc(F)c2)c2ccccc12)c1cc(O)cc(O)c1	MBD2 DNA inh 27, LEDGF integ inh 39, UHRF1 MBD2 ctr 66
O=C(NN1C(=O)CSC1=S)C(=O)NN1C(=O)CSC1=S	LEDGF integ inh 29
O=C1c2ccccc2-c2onc3c(N4CCN(CCO)CC4)cc(N4CCN(C(=O)c5ccco5)CC4)c1c23	none
COCCCn1cc(CN2CC=CS2(=O)=O)nn1	none
O=C1CCCC(O)=C1N=Nc1cccc(C(=O)O)c1	UHRF1 MBD2 ctr 21
CCc1ccc(NC(=O)C(=O)NCC(O)c2ccccc2)cc1 (stereo not drawn)	UHRF1 MBD2 ctr 52
c1nc(NC[C@@H]2CCCO2)c2cc(-c3ccc4c(c3)OCO4)ccc2n1	none
CSc1cccc(NC(=S)N(CCCN2CCC(C)CC2)Cc2cccs2)c1	UHRF1 MBD2 ctr 28
CC(CO)NS(=O)(=O)c1cc(Cl)ccc1F (stereo not drawn)	UHRF1 MBD2 ctr 26
Cc1ccc(-n2c(SCC(=O)Nc3ccc4c(c3)OCCO4)nnc2-c2cccnc2)cc1	none
CC(C)(C)c1ccc(S(=O)(=O)N2CCCC2C(=O)N2CCc3ccccc3C2)cc1 (stereo not drawn)	none
CC(C)(C)OC(=O)N1CCC[C@H]1C(=O)NCC1CCC(C(=O)O)CC1 (stereo partly drawn)	none
CSCC[C@H](NC(=O)C1CCC(CNC(=O)[C@@H]2CCCN2C(=O)OC(C)(C)C)CC1)C(=O)O (stereo partly drawn)	UHRF1 MBD2 ctr 40
O=S1(=O)C=CCN1Cc1cn(Cc2ccc(F)cc2)nn1	UHRF1 MBD2 ctr 47
OCCN(CCO)CC(O)COc1ccc2c(c1)OCO2 (stereo not drawn)	UHRF1 MBD2 ctr 67
O=C(CBr)c1ccc([N+](=O)[O-])c(CS(=O)(=O)c2ccc(Cl)cc2)c1	UHRF1 MBD2 ctr 70
Cc1ccc(C(=O)N/N=C\c2ccc(Br)o2)o1	none
O=C(O)c1ccc(-c2ccc(/C=C3\NC(=O)N(Cc4ccc(Cl)cc4)C3=O)o2)cc1Cl	MBD2 DNA inh 22, LEDGF integ inh 29, UHRF1 MBD2 ctr 77
COc1cccc(C(=O)N[C@H](C(=O)N2CCC[C@H]2C(=O)NCCc2ccccc2Cl)C(C)C)c1	none
O=C(CSc1nc2ccccc2o1)NN=C/C=C\c1ccccc1[N+](=O)[O-]	none
O=C(O)Cn1c(=O)n(Cc2ccccc2)c2ccccc21	UHRF1 MBD2 ctr 28
CCCCCCc1c[nH]c2ccc(O)c(-c3ccccc3)c12	none
CCOC(=O)[C@@]12CCCC3=C1N(CCC3)C(=O)[C@H]2CC(=O)NCc1cccc2ccccc12	none
CC(=O)CCC(=O)NC1CCCc2c1cnn2-c1ccc(C(C)(C)C)cc1 (stereo not drawn)	UHRF1 MBD2 ctr 34
COc1cc(CCC(=O)Nc2ccc(C)c(S(=O)(=O)N(C)C)c2)cc(OC)c1OC	UHRF1 MBD2 ctr 21
O=C(CSC1CCc2ccccc21)NNC(=O)Nc1ccc(Cl)cc1 (stereo not drawn)	none
CC(OC(=O)C1=NN(c2ccccc2)C(=O)CC1)C(=O)NC1CCCCC1C (stereo not drawn)	UHRF1 MBD2 ctr 48
CSc1nc2ccccc2n1Cc1cccc(F)c1	none
COc1ccc(CCN(Cc2cccs2)S(=O)(=O)c2ccc(C)s2)cc1OC	none

Screening data as filed in PubChem.
